Experiment: Toxicity liver stage against HepG2, at 10uM
Type: cell-based
Design: test concentration 10 uM, cell line HepG2-A16-CD81EGFP
Conditions: human, HepG2-A16-CD81EGFP cells; read-out: INHIBITION
Outline: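 Uninfected HepG2-A16-CD81EGFP cells, 3 × 10^3 per well, 1536-well, plated on prespotted compound at 10 μM final, parasite-free screening media added to match infected plates; puromycin 10 μM positive, DMSO 0.5% negative; run in parallel with 48 h PbLuc assay at 37 °C, 5% CO2; viability by CellTiter-Glo luminescence, normalized to controls.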

Row | Structure (SMILES) | cytotoxicity at 10 µM [%]
1 | N#CCCN(CC1CCCO1)C(=O)c1ccsc1 (stereo not given) | 0.325
2 | CCc1nn(-c2cc(Oc3cc(C)ccc3C)ncn2)c(N)c1C#N | 12.9
3 | Cc1nc2ccc(Cl)cn2c1CN1CCN(S(=O)(=O)N2CCCC2)CC1 | 16.6
4 | Cc1csc(C(=O)N2CC[C@H](Oc3cccnc3C)[C@@H](O)CC2)c1 | -10.7
5 | O=S(=O)(Cc1cccc(Cl)c1)CC(O)Cn1cccn1 (stereo not given) | -12.5
6 | c1cc2occc2c(N2CCCC(c3nncn3C3CC3)C2)n1 (stereo not given) | 1.97
7 | CC(C)(C)c1n[nH]c(C2CN(CCc3ccncc3)CCO2)n1 (stereo not given) | -12.3
8 | O=c1ccncn1Cc1csc(C2CC2)n1 | -0.572
9 | O=C(NCC1CCC2(CC1)OCCO2)c1ccncc1F | 14.4
10 | CNC(=O)c1ccc(CNc2ccncc2Cl)cc1 | 17.7
11 | COc1ncccc1NC(=O)N1CCCC(CNC(=O)OC(C)(C)C)C1 (stereo not given) | -1.71
12 | Cc1cc(NC2CCc3ncnn3C2)n2ncnc2n1 (stereo not given) | -18.4
13 | O=C(NCc1ccco1)N1CCC(n2ccc(C(F)(F)F)n2)CC1 | 12.2
14 | Cn1nc2c(cc1=O)CN(Cc1nc(N)c3ccccc3n1)CC2 | -8.86
15 | O=C(NC1CC1)c1cc(NC(=O)N2CCSCC2)ccc1Cl | -22.5
16 | Cn1cnnc1-c1ccnc(NCc2ccccc2)c1 | -4.98
17 | O=C(NCCOc1ccc(C(F)(F)F)cn1)c1ccoc1 | -10.1
18 | CCc1nc(C)ncc1C(=O)N1CC(C)CN(C)c2ccccc21 (stereo not given) | 10.7
19 | O=C(Nc1ccc(Cn2cccn2)cc1)N1CCC(CO)CC1 | 47.8
20 | Cc1ccc(-c2nc(CN(C)C3CCS(=O)(=O)C3)cs2)o1 (stereo not given) | -8.05
21 | O=C([C@@H]1CCO[C@@H]2CCN(CC3CC3)C[C@H]21)N1CCCC1 | -103
22 | O=C(NCc1cccnc1)N1CCn2c(Cn3cccn3)cnc2C1 | -71.1
23 | Cc1noc(C)c1CN1C[C@@H]2COC[C@@H](C(=O)N3CCCO3)[C@@H]2C1 | -69.9

Row | Structure (SMILES) | cytotoxicity at 10 µM [%]
24 | CN1CCN([C@H]2COC[C@@H]3CN(Cc4cccnc4)C[C@@H]32)CC1 | -77.9
25 | COCC(=O)N1CCC2(CC1)CN(c1ncccn1)CCO2 | -67.3
26 | Cc1cc(CN2CC[C@H]3C[C@@H](c4nccs4)O[C@@H]3C2)no1 | -84.8
27 | CC(C)O[C@H]1CN(C(=O)CCN2CCCCO2)C[C@@H]1O | -7.12
28 | Cc1nc(CN2CCCC(CCc3ccccc3F)C2)c[nH]1 (stereo not given) | -6.55
29 | NC1CCCCN(Cc2cc(C3CCCCC3)no2)C1 (stereo not given) | -14.1
30 | Cc1n[nH]c(C)c1-c1cc(-c2cccc(O)c2)nc(N)c1C#N | 26.9
31 | Cc1nc(C(=O)N2CCN(C(=O)N(C)C)[C@@H]3CS(=O)(=O)C[C@@H]32)cs1 | 4.96
32 | O=S(=O)(c1ccc2c(c1)OCCO2)N1CCc2ccccc2C1 | -5.52
33 | CN(CC1(CO)CCC1)c1nc2c(c(=O)[nH]1)Cc1ccccc1OC2 | -17.2
34 | COCCN1CC(C(=O)N(C)Cc2csc(C)n2)CC1=O (stereo not given) | 12.5
35 | OC1CN(Cc2ccccc2)CCN(c2ccncc2)C1 (stereo not given) | -4.74
36 | O=C(c1ccc(S(=O)(=O)NCCc2ccncc2)cc1)N1CCCC1 | 1.67
37 | CCOC(=O)C1(Cc2cccc(OC)c2)CCN(Cc2ncc[nH]2)CC1 | -7.82
38 | CC(NC(=O)NCc1ccccc1)(C(=O)O)c1ccco1 (stereo not given) | -3.37
39 | O=C(Cc1ccccc1Cl)N1CCN(CC(O)COCCO)CC1 (stereo not given) | 5.51
40 | c1cnn(CC2CCCN2c2ncnc3ccsc23)c1 (stereo not given) | 9.12
41 | O=C(NCCNc1ncccn1)N1CCN(Cc2cccnc2)CC1 | -3.71
42 | COc1ncc(C2(O)CCN(Cc3ccc(F)c(F)c3)CC2)c(OC)n1 | -0.279
43 | COCCN1CCC(c2nc3ccc(NC4CCC4)cn3n2)CC1 | -119
44 | CNC(=O)c1cc2c(nc1N(C)C)CCN(c1ncc(C)cn1)CC2 | -119
45 | O=C1CCCC2=Nc3nonc3NC(c3ccc(Cl)cc3Cl)C12 (stereo not given) | 5.24

Reference: ChEMBL document CHEMBL4513216, “Probing the Open Global Health Chemical Diversity Library for Multistage-Active Starting Points for Next-Generation Antimalarials” (ACS Infect Dis, 2020)
